Results of several laboratories.
Converted amounts (≈) assume the structure as drawn.

CNC(=S)NN=Cc1ccc(F)cc1 — IC50 (Leishmania tropica; parasite growth; J774.A1; 72 h, intracellular, amastigote): 762 µM
CCOC(=O)C1=C(CN2CCC[C@H]2C(=O)Nc2ccc(B(O)O)cc2)NC(c2nccs2)=N[C@@H]1c1ccc(F)cc1Br — EC50 (Hepatitis B virus; viral replication, inhibitor, qPCR; HepDES19; 72 h): 33.3 µM
S=C(NN=Cc1ccc(Br)cc1)Nc1cccnc1 — IC50 (Leishmania tropica; parasite growth, MTT; 72 h, promastigote): 551 µM
O=[N+]([O-])C1=Cc2ccccc2OC1c1cccc(OCc2ccc(Cl)cc2)c1 (stereo not drawn) — IC50 (Leishmania tropica; parasite growth; THP-1; 72 h, intracellular, amastigote): 149 µg/mL
CNC(=S)NN=Cc1ccc(C)cc1 — IC50 (Leishmania tropica; parasite growth, MTT; 72 h, promastigote): 1050 µM
Cc1ccc(-c2cc(-c3ccc(OCc4ccccc4)cc3)nc3c(N=Nc4ccc(F)cc4)c(N)nn23)cc1 — MIC (Saccharomyces cerevisiae; microbial growth, broth dilution; ATCC9763): 62.5 µg/mL (≈ 118 µM)
CCOC(=O)C1=C(CN2CCN(Cc3ccc(B(O)O)cc3)CC2)NC(c2nccs2)=NC1c1ccc(F)cc1Br (stereo not drawn) — EC50 (Hepatitis B virus; viral replication, inhibitor, qPCR; HepDES19; 72 h): 0.97 µM
C[C@@H]1[C@H](O)[C@@H](C)/C=C/C=C/C=C/C=C/C=C/C=C/C=C/[C@H](O[C@@H]2O[C@H](C)[C@@H](O)[C@H](N)[C@@H]2O)C[C@@H]2O[C@](O)(C[C@@H](O)C[C@@H](O)[C@H](O)CC[C@@H](O)C[C@@H](O)CC(=O)O[C@H]1C)C[C@H](O)[C@H]2C(=O)O — IC50 (Leishmania tropica; parasite growth; J774.A1; 72 h, intracellular, amastigote): 27.9 µM
O=[N+]([O-])C1=Cc2ccccc2OC1c1ccc(Cl)cc1 (stereo not drawn) — IC50 (Leishmania tropica; parasite growth; THP-1; 72 h, intracellular, amastigote): 155 µg/mL
C[C@@H]1[C@H](O)[C@@H](C)/C=C/C=C/C=C/C=C/C=C/C=C/C=C/[C@H](O[C@@H]2O[C@H](C)[C@@H](O)[C@H](N)[C@@H]2O)C[C@@H]2O[C@](O)(C[C@@H](O)C[C@@H](O)[C@H](O)CC[C@@H](O)C[C@@H](O)CC(=O)O[C@H]1C)C[C@H](O)[C@H]2C(=O)O — MIC (Saccharomyces cerevisiae; microbial growth, broth dilution; BY4741; 48 h): 0.25 µg/mL (≈ 0.271 µM)
CC(=O)N1CCN(c2ccc(OCC3COC(Cn4ccnc4)(c4ccc(Cl)cc4Cl)O3)cc2)CC1 (stereo not drawn) — MFC (Saccharomyces cerevisiae; microbial killing, broth dilution; ATCC9763): 15.6 µg/mL (≈ 29.4 µM)
CCOC(=O)C1=C(CN2CCN(Cc3ccccc3B(O)O)CC2)NC(c2nccs2)=NC1c1ccc(F)cc1Br (stereo not drawn) — EC50 (Hepatitis B virus; viral replication, inhibitor, qPCR; HepDES19; 72 h): 1.47 µM
CNC(=S)NN=Cc1ccc([N+](=O)[O-])cc1 — IC50 (Leishmania tropica; parasite growth, MTT; 72 h, promastigote): 240 µM
CCOC(=O)C1=C(CN2CCN(Cc3cccc(B(O)O)c3)CC2)NC(c2nccs2)=NC1c1ccc(F)cc1Br (stereo not drawn) — EC50 (Hepatitis B virus; viral replication, inhibitor, qPCR; HepDES19; 72 h): 1.27 µM
COc1ccc(C=NNC(=S)Nc2cccnc2)cc1 — IC50 (Leishmania tropica; parasite growth, MTT; 72 h, promastigote): 642 µM
CCOC(=O)C1=C(CN2CCC(C(=O)Nc3ccccc3B(O)O)C2)NC(c2nccs2)=NC1c1ccc(F)cc1Br (stereo not drawn) — EC50 (Hepatitis B virus; viral replication, inhibitor, qPCR; HepDES19; 72 h): 1.97 µM
O=[N+]([O-])C1=Cc2ccccc2OC1c1ccccc1OCc1ccccc1Cl (stereo not drawn) — IC50 (Leishmania tropica; parasite growth; THP-1; 72 h, intracellular, amastigote): 171 µg/mL
CNC(=S)NN=Cc1ccc(OC)c(OC)c1 — IC50 (Leishmania tropica; parasite growth, MTT; 72 h, promastigote): 258 µM
Cc1ccc(N=Nc2c(N)nn3c(-c4ccc(Cl)cc4Cl)cc(-c4ccc(OCc5ccccc5)cc4)nc23)cc1 — MIC (Saccharomyces cerevisiae; microbial growth, broth dilution; ATCC9763): 31.3 µg/mL (≈ 54 µM)
CCOC(=O)C1=C(CN2CCC(C(=O)Nc3ccccc3B3OC(C)(C)C(C)(C)O3)C2)NC(c2nccs2)=NC1c1ccc(F)cc1Br (stereo not drawn) — EC50 (Hepatitis B virus; viral replication, inhibitor, qPCR; HepDES19; 72 h): 3.17 µM
O=[N+]([O-])C1=Cc2ccccc2OC1c1cccc(Cl)c1 (stereo not drawn) — IC50 (Leishmania tropica; parasite growth; THP-1; 72 h, intracellular, amastigote): 151 µg/mL
OC(Cn1cncn1)(Cn1cncn1)c1ccc(F)cc1F — MIC (Saccharomyces cerevisiae; microbial growth, broth dilution; BY4741; 48 h): 4 µg/mL (≈ 13.1 µM)
Cc1ccc(N=Nc2c(N)nn3c(-c4ccco4)cc(-c4ccc(OCc5ccccc5)cc4)nc23)cc1 — MFC (Saccharomyces cerevisiae; microbial killing, broth dilution; ATCC9763): 62.5 µg/mL (≈ 125 µM)
Cc1ccc(COc2cccc(C3Oc4ccccc4C=C3[N+](=O)[O-])c2)cc1 (stereo not drawn) — IC50 (Leishmania tropica; parasite growth; THP-1; 72 h, intracellular, amastigote): 162 µg/mL
CCOC(=O)C1=C(CN2CCC[C@@H]2C(=O)Nc2cccc(B(O)O)c2)NC(c2nccs2)=N[C@@H]1c1ccc(F)cc1Br — EC50 (Hepatitis B virus; viral replication, inhibitor, qPCR; HepDES19; 72 h): 2.6 µM
COc1ccc(N=Nc2c(N)nn3c(-c4ccco4)cc(-c4ccc(OCc5ccccc5)cc4)nc23)cc1 — MFC (Saccharomyces cerevisiae; microbial killing, broth dilution; ATCC9763): 125 µg/mL (≈ 242 µM)
O=[N+]([O-])C1=Cc2ccccc2OC1c1ccc(F)cc1 (stereo not drawn) — IC50 (Leishmania tropica; parasite growth; THP-1; 72 h, intracellular, amastigote): 147 µg/mL
Cc1ccc(N=Nc2c(N)nn3c(-c4ccc(C)cc4)cc(-c4ccc(OCc5ccccc5)cc4)nc23)cc1 — MFC (Saccharomyces cerevisiae; microbial killing, broth dilution; ATCC9763): 250 µg/mL (≈ 477 µM)
O=[N+]([O-])C1=Cc2ccccc2OC1c1cccc(OCc2ccc([N+](=O)[O-])cc2)c1 (stereo not drawn) — IC50 (Leishmania tropica; parasite growth; THP-1; 72 h, intracellular, amastigote): 144 µg/mL
COc1ccc(N=Nc2c(N)nn3c(-c4ccc(Cl)cc4Cl)cc(-c4ccc(OCc5ccccc5)cc4)nc23)cc1 — MIC (Saccharomyces cerevisiae; microbial growth, broth dilution; ATCC9763): 125 µg/mL (≈ 210 µM)
Cc1ccc(COc2ccc(C3Oc4ccccc4C=C3[N+](=O)[O-])cc2)cc1 (stereo not drawn) — IC50 (Leishmania tropica; parasite growth; THP-1; 72 h, intracellular, amastigote): 150 µg/mL
COc1ccc(C=NNC(=S)Nc2cccnc2)cc1OC — IC50 (Leishmania tropica; parasite growth; J774.A1; 72 h, intracellular, amastigote): > 1000 µM
COc1ccc(N=Nc2c(N)nn3c(-c4ccc(C)cc4)cc(-c4ccc(OCc5ccccc5)cc4)nc23)cc1 — MIC (Saccharomyces cerevisiae; microbial growth, broth dilution; ATCC9763): 31.3 µg/mL (≈ 57.9 µM)
